Test results reported in ChEMBL document CHEMBL1212770, “Molecular and biochemical characterization of the natural chromosome-encoded class A beta-lactamase from Pseudomonas luteola” (Antimicrob Agents Chemother, 2010).
Converted amounts (≈) assume the structure as drawn. The source made the active and inactive calls. The calls are words filed in the database; no cut-off is given here.

Tests used:
Pseudomonas luteola [1] = assay: Antimicrobial activity against Pseudomonas luteola expressing blaLUT-2 to blaLUT-6 by Etest method; assay type: functional
Pseudomonas luteola [2] = assay: Antimicrobial activity against Pseudomonas luteola LAM expressing blaLUT-1 by Etest method; assay type: functional
Escherichia coli [3] = assay: Antimicrobial activity against Escherichia coli DH10B transfected with pBK-L3 expressing blaLUT-1 by Etest method; assay type: functional; conditions: K-12 DH10B
Pseudomonas luteola [4] = assay: Antimicrobial activity against Pseudomonas luteola by disk diffusion method; assay type: functional
Summary of the method: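 Disk diffusion panel of 32 antimicrobial drugs tested on P. luteola clinical isolates and the type strain. Isolates were identified by API-20 NE and by sequencing of PCR-amplified rrs and rpoB.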

Escherichia coli [5] = assay: Antimicrobial activity against Escherichia coli DH10B at 2:1 ratio of compound to clavulanic acid by Etest method; assay type: functional; conditions: K-12 DH10B
Escherichia coli [6] = assay: Antimicrobial activity against Escherichia coli DH10B by Etest method; assay type: functional; conditions: K-12 DH10B
Pseudomonas luteola [7] = assay: Antimicrobial activity against Pseudomonas luteola expressing blaLUT-2 to blaLUT-6 at 2:1 ratio of compound to clavulanic acid by Etest method; assay type: functional
Pseudomonas luteola [8] = assay: Antimicrobial activity against Pseudomonas luteola LAM expressing blaLUT-1 at 2:1 ratio of compound to clavulanic acid by Etest method; assay type: functional
Escherichia coli [9] = assay: Antimicrobial activity against Escherichia coli DH10B transfected with pBK-L3 expressing blaLUT-1 at 2:1 ratio of compound to clavulanic acid by Etest method; assay type: functional; conditions: K-12 DH10B
Pseudomonas luteola [10] = assay: Antimicrobial activity against Pseudomonas luteola expressing blaLUT-2 to blaLUT-6 by Etest method in presence of 4 ug/ml clavulanic acid; assay type: functional
Escherichia coli [11] = assay: microbe, parasite or virus in culture; conditions: K-12 DH10B
Escherichia coli [12] = assay: Antimicrobial activity against Escherichia coli DH10B by Etest method in presence of 4 ug/ml clavulanic acid; assay type: functional; conditions: K-12 DH10B
Pseudomonas luteola [13] = assay: Antimicrobial activity against Pseudomonas luteola LAM expressing blaLUT-1 by Etest method in presence of 4 ug/ml clavulanic acid; assay type: functional

**Q.** For `CO/N=C(\C(=O)N[C@@H]1C(=O)N2C(C(=O)[O-])=C(C[N+]3(C)CCCC3)CS[C@H]12)c1csc(N)n1`, which MIC (Pseudomonas luteola [1]) is on record?
**A.** 1 µg/mL (≈ 2.08 µM)

**Q.** And the MIC (Pseudomonas luteola [2])?
**A.** 0.5 µg/mL (≈ 1.04 µM)

**Q.** What about the MIC (Escherichia coli [3]) of the same molecule?
**A.** 0.5 µg/mL (≈ 1.04 µM)

**Q.** Which Activity (Pseudomonas luteola [4]) does the source give for `COc1cc(Cc2cnc(N)nc2N)cc(OC)c1OC` here?
**A.** inactive

**Q.** Which Activity (Pseudomonas luteola [4]) does the source give for `Cn1nnnc1SCC1=C(C(=O)O)N2C(=O)[C@@H](NC(=O)[C@H](O)c3ccccc3)[C@H]2SC1` here?
**A.** inactive

**Q.** Which Activity (Pseudomonas luteola [2]) does the source give for `O=C(N[C@H](CO)[C@H](O)c1ccc([N+](=O)[O-])cc1)C(Cl)Cl` here?
**A.** inactive

**Q.** How did the MIC (Pseudomonas luteola [1]) turn out when `CC1(C)S[C@@H]2[C@H](NC(=O)[C@H](N)c3ccc(O)cc3)C(=O)N2[C@H]1C(=O)O` [AMOXICILLIN] was run?
**A.** 4 µg/mL (≈ 10.9 µM)

**Q.** And the MIC (Escherichia coli [5])?
**A.** 4 µg/mL

**Q.** And the MIC (Pseudomonas luteola [2])?
**A.** 4 µg/mL (≈ 10.9 µM)

**Q.** What about the MIC (Escherichia coli [6]) of the same molecule?
**A.** 4 µg/mL (≈ 10.9 µM)

**Q.** And the MIC (Escherichia coli [3])?
**A.** 128 µg/mL (≈ 350 µM)

**Q.** What about the MIC (Pseudomonas luteola [7]) of the same molecule?
**A.** 1 µg/mL

**Q.** What about the MIC (Pseudomonas luteola [8]) of the same molecule?
**A.** 1 µg/mL

**Q.** What about the MIC (Escherichia coli [9]) of the same molecule?
**A.** 4 µg/mL

**Q.** `C[C@H]1[C@H](NC(=O)/C(=N\OC(C)(C)C(=O)O)c2csc(N)n2)C(=O)N1S(=O)(=O)O` [AZTREONAM] was tested. Which MIC (Pseudomonas luteola [1]) did it give?
**A.** 4 µg/mL (≈ 9.19 µM)

**Q.** What about the MIC (Pseudomonas luteola [2]) of the same molecule?
**A.** 2 µg/mL (≈ 4.59 µM)

**Q.** What about the MIC (Escherichia coli [3]) of the same molecule?
**A.** 2 µg/mL (≈ 4.59 µM)

**Q.** Which MIC (Pseudomonas luteola [1]) does the source give for `CO/N=C(\C(=O)N[C@@H]1C(=O)N2C(C(=O)O)=C(COC(C)=O)CS[C@H]12)c1csc(N)n1` [CEFOTAXIME] here?
**A.** 2 µg/mL (≈ 4.39 µM)

**Q.** And the MIC (Pseudomonas luteola [2])?
**A.** 1 µg/mL (≈ 2.2 µM)

**Q.** What about the MIC (Pseudomonas luteola [10]) of the same molecule?
**A.** 1 µg/mL

**Q.** What about the MIC (Escherichia coli [6]) of the same molecule?
**A.** < 0.06 µg/mL

**Q.** What about the MIC (Escherichia coli [3]) of the same molecule?
**A.** 1 µg/mL (≈ 2.2 µM)

**Q.** What about the MIC (Escherichia coli [11]) of the same molecule?
**A.** 0.06 µg/mL (≈ 0.132 µM)

**Q.** What about the MIC (Escherichia coli [12]) of the same molecule?
**A.** < 0.06 µg/mL

**Q.** What about the MIC (Pseudomonas luteola [13]) of the same molecule?
**A.** 1 µg/mL

**Q.** `CO[C@@]1(NC(=O)Cc2cccs2)C(=O)N2C(C(=O)O)=C(COC(N)=O)CS[C@@H]21` [CEFOXITIN] was tested. Which MIC (Pseudomonas luteola [1]) did it give?
**A.** 32 µg/mL (≈ 74.9 µM)

**Q.** What about the MIC (Pseudomonas luteola [2]) of the same molecule?
**A.** 32 µg/mL (≈ 74.9 µM)

**Q.** What about the MIC (Escherichia coli [6]) of the same molecule?
**A.** 4 µg/mL (≈ 9.36 µM)

**Q.** What about the MIC (Escherichia coli [3]) of the same molecule?
**A.** 4 µg/mL (≈ 9.36 µM)
